This passage reports GI50 results from ChEMBL document CHEMBL1159128, “Structure-activity relationship of C5-curcuminoids and synthesis of their molecular probes thereof” (2010).

The term GI50 denotes the concentration at which growth is held to half of that of the control.

Bounds are passed on as bounds.

The test system of the first assay is DLD-1. In words: Cytotoxicity against human DLD1 cells.
Settings: not given
The assay is classed as functional.
The compound `COc1ccc(/C=C/C(=O)/C=C/c2ccc(OC)c(OC)c2)cc1OC` showed a concentration for 50% growth inhibition (GI50) of 2 µM.

`O=C(/C=C/c1ccc2c(c1)OCO2)/C=C/c1ccc2c(c1)OCO2` showed a GI50 of over 50 µM. The compound `COc1cc(/C=C/C(=O)CC(=O)/C=C/c2ccc(O)c(OC)c2)ccc1O` [CURCUMIN] showed a GI50 of 8 µM.

The next assay deals with HCT-116. The assay is described as follows: Growth inhibition of human HCT116 cells after 48 hrs by MTS assay. The class given is functional. Particulars: HCT-116, 48 h. The method, boiled down: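 Vehicle controls received 1% DMSO alone. Growth in treated wells was expressed as a percentage of this control and plotted against concentration, and the mean growth-inhibitory concentration (GI50) was read from the curve.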
For orientation: Tetrazolium dyes change colour on reduction, which living cells bring about.
`COc1cc(/C=C/C(=O)/C=C/c2ccc(O)c(OC)c2)ccc1O` registered a 50% growth inhibitory concentration (GI50) of 15 µM. Regarding `COc1ccc(/C=C/C(=O)/C=C(O)/C=C/c2ccc(OC)c(OC)c2)cc1OC`, the 50% growth inhibitory concentration (GI50) is 2 µM. In the case of `COc1ccc(/C=C/C(=O)/C=C/c2ccc(OC)c(OC)c2)cc1OC`, growth was halved (GI50) at 1.5 µM. Still for that read-out and setting: as for `COc1ccc(/C=C/C(=O)/C=C/c2ccc(OC)cc2OC)c(OC)c1`, the figure is over 50 µM; as for `COc1ccc(/C=C2\CCC/C(=C\c3ccc(OC)c(OC)c3)C2=O)cc1OC`, over 50 µM. Still for that read-out and setting: under `COc1cccc(/C=C/C(=O)/C=C/c2cccc(OC)c2OC)c1OC` stands 1.3 µM. Compound `COc1ccccc1/C=C/C(=O)/C=C/c1ccccc1OC` showed a GI50 of 4 µM. `COc1cc(/C=C/C(=O)/C=C/c2cc(OC)c(OC)c(OC)c2)cc(OC)c1OC`: it took 0.3 µM to inhibit growth by half (GI50).

In the case of `COc1cc(OC)c(/C=C/C(=O)/C=C/c2c(OC)cc(OC)cc2OC)c(OC)c1`, the GI50 was 2.3 µM. With `COc1cc(/C=C/C(=O)/C=C/c2cc(OC)c(O)c(OC)c2)cc(OC)c1O`, growth was halved (GI50) at 0.8 µM.

Compound `COc1ccc(/C=C/C(=O)/C=C/c2ccc(OC)c(O)c2)cc1O` returned a GI50 of 0.8 µM. `COc1cc(OC)c(OC)cc1/C=C/C(=O)/C=C/c1cc(OC)c(OC)cc1OC`: halving of growth (GI50) required 2 µM.

In turn, `COc1cc(/C=C/C(=O)/C=C/c2cc(OC)cc(OC)c2)cc(OC)c1` came in with a GI50 of 2 µM. `COc1ccc(OC)c(/C=C/C(=O)/C=C/c2cc(OC)ccc2OC)c1` returned a GI50 of 8.1 µM. Still for that read-out and setting: under `COc1ccc(/C=C/C(=O)/C=C/c2ccc(OC)cc2)cc1` stands 9 µM; under `COc1cc(/C=C/C(=O)/C=C/c2cccc(OC(c3ccccc3)(c3ccccc3)c3ccccc3)c2)cc(OC)c1OC`, 8.5 µM; under `COc1cc(/C=C/C(=O)/C=C/c2cc(OC)c(OCc3cn(Cc4ccc(OC5CCCCO5)cc4)nn3)c(OC)c2)cc(OC)c1OC` (configuration not stated), 0.3 µM. For `COc1cc(/C=C/C(=O)/C=C/c2cc(OC)c(OCc3cn(CCCCCCCCCOC(=O)CCC4=[N+]5C(=Cc6c(C)cc(C)n6[B-]5(F)F)C=C4)nn3)c(OC)c2)cc(OC)c1OC`, halving of growth (GI50) required 15 µM. Compound `COc1cc(/C=C/C(=O)/C=C/c2cc(OC)c(OCc3cn(CCCCCCCCCO)nn3)c(OC)c2)cc(OC)c1OC` had a 50% growth inhibitory concentration (GI50) of 0.8 µM. On the same count and under the same terms, as for `COc1cc(/C=C/C(=O)/C=C/c2cc(OC)c(OCc3cn(CCCCCCCCCCNC(=O)OC(C)(C)C)nn3)c(OC)c2)cc(OC)c1OC`, the figure is 0.8 µM; as for `COc1cc(/C=C/C(=O)/C=C/c2cc(OC)c(OCc3cn(CCCCCCCCCCOC(=O)CSCc4c(C)n5c(C)c(C)c(=O)n5c4=O)nn3)c(OC)c2)cc(OC)c1OC`, 2.6 µM.

With `COc1ccc(/C=C/C(=O)c2ccc(OC)c(OC)c2)cc1OC`, growth was halved (GI50) at 7 µM.

`COc1cc(OC)c(OC)c(OC)c1/C=C/C(=O)/C=C/c1c(OC)cc(OC)c(OC)c1OC` registered a GI50 of over 50 µM. As to `COc1cccc(/C=C/C(=O)/C=C/c2cccc(OC)c2)c1`, the GI50 was determined as 9.1 µM. `COc1ccc(/C=C/C(=O)/C=C/c2cc(OC)c(OC)c(OC)c2)cc1` gave a GI50 of 3 µM. Same read-out and setting: as for `COc1cccc(/C=C/C(=O)/C=C/c2cc(OC)c(OC)c(OC)c2)c1`, the figure is 6.9 µM; as for `COc1cc(/C=C/C(=O)/C=C/c2ccc(OC)c(OC)c2)ccc1O`, 0.7 µM. `COc1cc(/C=C/C(=O)/C=C/c2ccc(OC)c(OC)c2OC)cc(OC)c1OC` returned a concentration for 50% growth inhibition (GI50) of 1.9 µM. With `COCOc1ccc(/C=C/C(=O)/C=C/c2ccc(OCOC)c(OCOC)c2)cc1OCOC`, the GI50 was found to be 0.8 µM. `COc1ccc(/C=C/C(/C=C/c2ccc(OC)c(OC)c2)=NO)cc1OC` yielded a GI50 of over 50 µM. `CCCSC(CC(=O)/C=C/c1ccc(OC)c(OC)c1)c1ccc(OC)c(OC)c1` (configuration not stated) displayed a GI50 of 22 µM. The same measure, in the same setting: as for `COc1ccc(/C=C/C(=O)CCc2ccc(OC)c(OC)c2)cc1OC`, the figure is over 50 µM; as for `COc1ccc(CCC(=O)CCc2ccc(OC)c(OC)c2)cc1OC`, over 50 µM; as for `COc1cccc(OC)c1/C=C/C(=O)/C=C/c1c(OC)cccc1OC`, 9 µM. The compound `COc1ccc(/C=C/C(=O)/C=C/c2ccc(OC)c(OC)c2OC)c(OC)c1OC` displayed a GI50 of 3.5 µM.

The compound `COc1ccc(OC)c(OC)c1/C=C/C(=O)/C=C/c1c(OC)ccc(OC)c1OC` yielded a GI50 of 2.3 µM. Compound `COc1cc(/C=C/C(=O)/C=C/c2cccc(O)c2)cc(OC)c1OC` registered a GI50 of 0.9 µM. On the same count and under the same terms, as for `C=C1CC2CC(C1)/C(=C\c1ccc(OC)c(OC)c1)C(=O)/C2=C/c1ccc(OC)c(OC)c1`, the figure is over 50 µM. With `COc1cc(/C=C/C(=O)/C=C/c2cc(OC)c(OCCN=[N+]=[N-])c(OC)c2)cc(OC)c1OC`, halving of growth (GI50) required 9.7 µM. `COCOc1cccc(/C=C/C(=O)/C=C/c2cc(OC)c(OC)c(OC)c2)c1` returned a GI50 of 4 µM. The same measure, in the same setting: as for `CCOC(C)Oc1c(OC)cc(/C=C/C(=O)/C=C/c2cc(OC)c(OC)c(OC)c2)cc1OC` (configuration not stated), the figure is 1.5 µM; as for `C#CCOc1c(OC)cc(/C=C/C(=O)/C=C/c2cc(OC)c(OC)c(OC)c2)cc1OC`, 1.8 µM; as for `C#CCOc1c(OC)cc(/C=C/C(=O)/C=C/c2cc(OC)c(OCC#C)c(OC)c2)cc1OC`, 0.3 µM. `COc1cc(/C=C/C(=O)/C=C/c2cc(OC)c(OCCN=[N+]=[N-])c(OC)c2)cc(OC)c1OCCN=[N+]=[N-]` registered a concentration for 50% growth inhibition (GI50) of 7.6 µM.

In turn, `COc1ccc(/C=C/C(=O)/C=C/c2ccc(OC)c(OC)c2)cc1` registered a GI50 of 4 µM.

`COc1cc(/C=C/C(=O)/C=C/c2cccc(OS(=O)(=O)C(F)(F)F)c2)cc(OC)c1OC` displayed a 50% growth inhibitory concentration (GI50) of 2.4 µM. Compound `COc1cc(/C=C/C(=O)/C=C/c2cccc(C#Cc3ccccc3)c2)cc(OC)c1OC` returned a concentration for 50% growth inhibition (GI50) of 8.1 µM. Same read-out and setting: as for `CCOC(C)Oc1cccc(/C=C/C(=O)/C=C/c2cc(OC)c(OC)c(OC)c2)c1` (configuration not stated), the figure is 1.4 µM; as for `COc1cc(/C=C/C(=O)/C=C/c2cccc(Cl)c2)cc(OC)c1OC`, 17 µM. `COc1cc(/C=C/C(=O)/C=C/c2cc(OC)c(OC)c(OC)c2)cc(OC)c1O` had a GI50 of 0.8 µM. On to `COc1cc(/C=C/C(=O)/C=C/c2cc(OC)c(OCC(=O)O)c(OC)c2)cc(OC)c1OC`, for which halving of growth (GI50) required 38 µM. Same read-out and setting: under `COC(=O)COc1c(OC)cc(/C=C/C(=O)/C=C/c2cc(OC)c(OC)c(OC)c2)cc1OC` stands 7 µM. The same measure, in the same setting: as for `COc1ccc(/C=C/C(=O)/C=C/c2ccc(OC)c(OC)c2)cc1O`, the figure is 1.5 µM; as for `COCOc1c(OC)cc(/C=C/C(=O)/C=C/c2cc(OC)c(OCOC)c(OC)c2)cc1OC`, 0.3 µM; as for `CCCCCCCCCCCCCCOc1cccc(/C=C/C(=O)/C=C/c2cc(OC)c(OC)c(OC)c2)c1`, over 50 µM. The same measure, in the same setting: as for `COc1cc(/C=C/C(=O)/C=C/c2ccccc2)cc(OC)c1OC`, the figure is 4.4 µM. In the case of `C#CCOc1c(OC)cc(/C=C/C(=O)/C=C/c2cc(OC)c(OCOC)c(OC)c2)cc1OC`, the GI50 was found to be 2.4 µM. For `COc1cc(/C=C/C(=O)/C=C/c2cccc(OC(=O)C34CC5CC(CC(C5)C3)C4)c2)cc(OC)c1OC`, the GI50 turned out to be 7.6 µM.

`COc1ccc(/C=C/C(=O)/C=C/c2cc(OC)c(OC)c(OC)c2)cc1OC` showed a concentration for 50% growth inhibition (GI50) of 0.4 µM. The same measure, in the same setting: as for `COc1cc(/C=C/C(=O)/C=C/c2cc(OC)c(OCCO)c(OC)c2)cc(OC)c1OCCO`, the figure is 0.5 µM; as for `COc1cc(OC)c(OC)cc1/C=C/C(=O)/C=C/c1cc(OC)c(OC)c(OC)c1`, 3.3 µM; as for `COc1cc(/C=C/C(=O)/C=C/c2cc(OC)c(OCCO)c(OC)c2)cc(OC)c1OC`, 1.7 µM. For the compound `O=C(/C=C/c1cc(O)cc(O)c1)/C=C/c1cc(O)cc(O)c1`, the GI50 stood at 1.5 µM.

Compound `COc1ccc(CCC(O)CCc2ccc(OC)c(OC)c2)cc1OC` displayed a GI50 of over 50 µM.
